Published values of several laboratories.
Compare with care: the assays were run in different laboratories.
Cell line: NCI-H1299
Observed: cell growth or viability

COc1cc2c(Nc3ccc(NC(=O)c4ccccc4)cc3)ncnc2cc1OCCCN1CCOCC1 — IC50 (MTS; 72 h): 0.7 µM
Cc1c(-c2cccc(C(F)(F)F)c2)sc2[nH]c(=O)n([C@H](C)c3cccc4ccccc34)c(=O)c12 — inhibition (10 µM): > 80%
COc1ccccc1C#CCNCC(O)COc1cccc2[nH]c3ccccc3c12 (centres unmarked) — IC50 (CCK-8; 72 h): > 100 µM
CN1C[C@H](C(=O)N[C@]2(C)O[C@@]3(O)[C@@H]4CCCN4C(=O)[C@H](Cc4ccccc4)N3C2=O)C[C@@H]2c3cccc4[nH]cc(c34)C[C@H]21 — EC50 (MTT; 72 h): 70 µM
COc1ccc(-c2ccc(/C(C)=N/O)c(O)c2Cl)cc1C — viability (MTT; 30 µM; 48 h): 76%
COc1ccccc1OCCN1CCOC(COc2cccc3[nH]c4ccccc4c23)C1 (centres unmarked) — IC50 (CCK-8; 72 h): > 100 µM
COc1cccc(-c2ccc(/C(C)=N/O)c(O)c2Cl)c1 — viability (MTT; 30 µM; 48 h): 90%
C=C(c1ccc(C(=O)O)cc1)c1cc2c(cc1C)C(C)(C)CCC2(C)C — EC50 (MTT; 72 h): 44 µM
C/C(=N\O)c1ccc(-c2cccc(C#N)c2)c(Cl)c1O — viability (MTT; 30 µM; 48 h): 82%
Cc1cc2c(cc1N1C(=O)c3cccc4c(CCCO)ccc(c34)C1=O)n(C)c(=O)n2C (racemic) — GI50 (resazurin): > 10 µM
CCCc1ccc(OCC(O)CNC/C=C/c2ccccc2OC)cc1 (centres unmarked) — IC50 (CCK-8; 72 h): 11.4 µM
